Target: Aryl hydrocarbon receptor (Homo sapiens) (UniProt P35869)
Assay: DRE-driven luciferase activation via AHR – HG2L7.5c1 HepG2 cells, luminescence, AHR activator project, late-stage follow-up (AID 602171)
Details: HG2L7.5c1 HepG2 DRE-luciferase reporter, 24 h, at 10 µM, active compounds read high;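 active = reporter activation of at least 20% of the full response to the reference agonist; inactive = the rest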
Method in brief: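 Assay system: HepG2 (HG2L7.5c1) cells with DRE-driven luciferase reporter. Compound: single 10 µM nominal dose from powder samples. Incubation: 24 h compound exposure, 37 °C. Signal: firefly luciferase luminescence of lysed cells. Read-out basis: % of maximal TCDD activation. Control set: TCDD at maximal inducing level as positive reference. Replication: three wells each.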

Aryl hydrocarbon receptor (Homo sapiens), sequence (P35869 whole entry, looked up): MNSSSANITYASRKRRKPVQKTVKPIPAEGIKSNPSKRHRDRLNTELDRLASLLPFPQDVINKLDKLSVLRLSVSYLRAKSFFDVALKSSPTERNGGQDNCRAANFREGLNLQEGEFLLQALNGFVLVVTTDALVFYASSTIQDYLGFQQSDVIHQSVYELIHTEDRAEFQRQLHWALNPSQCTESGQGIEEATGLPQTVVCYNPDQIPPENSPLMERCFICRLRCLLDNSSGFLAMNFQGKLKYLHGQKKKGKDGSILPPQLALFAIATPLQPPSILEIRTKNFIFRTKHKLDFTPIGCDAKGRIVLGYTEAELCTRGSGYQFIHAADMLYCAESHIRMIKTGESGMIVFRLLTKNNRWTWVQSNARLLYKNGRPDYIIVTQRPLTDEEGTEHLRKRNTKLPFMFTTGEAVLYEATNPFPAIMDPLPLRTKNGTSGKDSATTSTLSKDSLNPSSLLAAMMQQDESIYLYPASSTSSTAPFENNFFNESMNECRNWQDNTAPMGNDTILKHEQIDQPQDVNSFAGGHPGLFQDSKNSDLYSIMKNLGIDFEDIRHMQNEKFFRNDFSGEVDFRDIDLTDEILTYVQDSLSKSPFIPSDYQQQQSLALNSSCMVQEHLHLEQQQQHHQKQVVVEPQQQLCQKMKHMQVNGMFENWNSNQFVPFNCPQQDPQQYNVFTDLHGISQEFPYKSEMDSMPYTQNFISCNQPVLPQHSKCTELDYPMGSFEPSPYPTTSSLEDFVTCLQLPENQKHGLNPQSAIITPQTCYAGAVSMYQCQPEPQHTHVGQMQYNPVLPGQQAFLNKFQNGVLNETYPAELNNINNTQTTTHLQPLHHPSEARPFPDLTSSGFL

Activation (% of TCDD max), active:
COc1cc2c(cc1NC(=O)Nc1ccc(C)cc1)oc1ccccc12 146%, Cc1ccccc1-c1nc(-c2cccnc2)no1 117%, Cc1cc(Nc2ccc(Br)cc2)n2nc(C)nc2n1 88%, COc1ccccc1NC(=O)c1ccc2c(c1)nnn2C 36%, Cn1c(N)c(C(=O)Nc2ccccc2F)sc1=S 106%, CC(=O)c1ccc(NC(=O)c2cc(Cl)nc3ccccc23)cc1 104%, COc1ccccc1C(=O)Nc1ccc(N2CCCCC2)cc1 52%, O=C(Nc1cccc(Cl)c1)c1cccnn1 44%, COc1ccc(Cl)cc1C(=O)Nc1ccc(N(C)C(C)=O)cc1 165%, O=C(CN1CCOCC1)Nc1nc2ccc([N+](=O)[O-])cc2s1 85%, CCOc1ccc(NC(=O)c2cc3ccccc3cc2OC)cc1 132%, COc1cc2ccccc2cc1C(=O)Nc1ccc(C)cc1 113%, Cc1csc(SCC(=O)Nc2ccc(Cl)cn2)n1 82%, Cn1c(C(=O)N2CCC(C(N)=O)CC2)cc2cc(Cl)ccc21 48%, COC(=O)c1ccccc1NC(=O)Cn1ccnc1 71%, Cc1nc(N)nc(Nc2ccc(Cl)cc2)c1Br 78%, CCCC(=O)Nc1nn(C)c2nc3cc(C)ccc3cc12 34%, COc1ccccc1NC(=O)Nc1cccnc1 55%, COc1ccccc1NC(=O)c1ccc(C(=O)Nc2ccccc2OC)nc1 88%, CCOc1ccccc1NC(=O)c1ccc2nccnc2c1 126%, O=C(Nc1ccon1)c1cnc2sccn2c1=O 75%, CN1CCN(CCCNC(=O)c2cc3c(-c4ccc(Cl)cc4)nn(C)c3s2)CC1 111%, CN(C)c1nc(N)nc(-c2nc3ccccc3s2)n1 105%, O=C1c2ccccc2-c2nc3ccccc3nc21 197%, Cc1nnc(N2C(=O)c3cccc4c([N+](=O)[O-])ccc(c34)C2=O)s1 98%, Cc1ccc(-c2cc(-c3cccs3)[nH]n2)c(O)c1 99%, Cc1c(-c2ccn[nH]2)cc(NC(=O)c2ccc(Cl)cc2)c(=O)n1N 86%, CCC(=O)Nc1cc(OC)c(NC(=O)c2ccccc2)cc1OC 89%, COc1ccc(NC(=O)c2cccc3c(Br)cccc23)cc1 128%, CCOC(=O)Cc1cc(-c2ccc(O)cc2)nc2ccc3ccccc3c12 109%, Cc1ccc(Nc2ncccc2C(N)=O)cc1 166%, CCOc1ccc(-c2cc(C)n3nc(C(N)=O)cc3n2)cc1 41%, COc1ccc(C(=O)Nc2cc(OC)c(NC(=O)c3ccco3)cc2OC)cc1 125%
